# In ChEMBL document CHEMBL1156167 (Bioorg Med Chem Lett, 2010):
# pEC50, pIC50: −log10 of the molar value. Calls of active or inactive are those of the source. The calls are words filed in the database; no cut-off is given here.
# Experiments:
# Mus musculus [1] = assay: Immunomodulatory activity in C57BL/6 mouse assessed as induction of lymphopenia at 10 mg/kg, po after 6 hrs by complete blood count analysis; format: functional
# In short: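 Pro-drug alcohol given to mouse as a single oral dose of 10 mg/kg. Redistribution of circulating lymphocytes was measured 6 h post-dose and reported as percent lymphopenia.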
# Mus musculus [2] = assay: Metabolic stability in C57BL/6 mouse assessed as alcohol pro-drug to phosphate drug conversion at 10 mg/kg, po after 6 hrs; format: ADME, organism-based; parameters: dose 10 mg/kg, route oral; conditions: in vivo
# In short: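 Alcohol pro-drug dosed orally to mouse at 10 mg/kg. At 6 h, the amount converted in vivo to the phosphate was determined and expressed as percent conversion of alcohol to phosphate.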
# [3] = biological target: T1, Sphingosine 1-phosphate receptor 3 (Homo sapiens, UniProt Q99500); assay: Displacement of [33P]sphingosine-1-phosphate from human S1P3 receptor expressed in HEK293T cells after 60 mins by scintillation counting; format: cell-based, HEK-293T
# Homo sapiens [4] = species: Homo sapiens; assay: Selectivity ratio of IC50 for human S1P3 receptor to IC50 for human S1P1 receptor by [33P]sphingosine-1-phosphate displacement assay
# [5] = biological target: T2, Sphingosine 1-phosphate receptor 1 (Homo sapiens, UniProt P21453); assay: Displacement of [33P]sphingosine-1-phosphate from human S1P1 receptor expressed in HEK293T cells after 60 mins by scintillation counting; format: cell-based, HEK-293T
# [6] = biological target: T1, Sphingosine 1-phosphate receptor 3; assay: Agonist activity at human S1P3 receptor expressed in HEK293T cells assessed as stimulation of gamma-[35S]GTP binding after 30 mins by scintillation counting
# [7] = biological target: T3, Sphingosine 1-phosphate receptor 4 (Homo sapiens, UniProt O95977); assay: Displacement of [33P]sphingosine-1-phosphate from human S1P4 receptor expressed in HEK293T cells after 60 mins by scintillation counting; format: cell-based, HEK-293T
# T3 sequence (O95977 whole entry): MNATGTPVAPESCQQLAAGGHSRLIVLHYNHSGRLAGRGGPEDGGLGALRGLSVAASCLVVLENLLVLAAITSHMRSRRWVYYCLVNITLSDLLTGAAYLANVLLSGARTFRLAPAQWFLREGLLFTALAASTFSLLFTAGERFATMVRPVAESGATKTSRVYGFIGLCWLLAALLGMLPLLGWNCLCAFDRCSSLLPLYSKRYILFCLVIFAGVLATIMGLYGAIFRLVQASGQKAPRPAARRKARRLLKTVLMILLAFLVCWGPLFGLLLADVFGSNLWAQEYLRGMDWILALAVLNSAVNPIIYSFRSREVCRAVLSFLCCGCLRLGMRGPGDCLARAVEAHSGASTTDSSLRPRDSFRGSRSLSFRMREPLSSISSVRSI
# [8] = biological target: T2, Sphingosine 1-phosphate receptor 1; assay: Agonist activity at human S1P1 receptor expressed in HEK293T cells assessed as stimulation of gamma-[35S]GTP binding after 30 mins by scintillation counting
# Homo sapiens [9] = species: Homo sapiens; assay: Selectivity ratio of EC50 for human S1P3 receptor to EC50 for human S1P1 receptor by gamma-[35S]GTP binding assay; format: functional
# [10] = biological target: Sphingosine 1-phosphate receptor 5 (Homo sapiens, UniProt Q9H228); assay: Displacement of [33P]sphingosine-1-phosphate from human S1P5 receptor expressed in HEK293T cells after 60 mins by scintillation counting; format: cell-based, HEK-293T
# Mus musculus [11] = assay: Immunomodulatory activity in C57BL/6 mouse assessed as induction of lymphopenia at 0.3 to 10 mg/kg, po after 6 hrs by complete blood count analysis; format: functional, organism-based
# In short: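 Mouse given a single oral dose of the pro-drug alcohol at 0.3, 1.0, 3.0 or 10.0 mg/kg alongside a vehicle group. Circulating lymphocyte redistribution was measured 6 h post-dose and expressed as lymphopenia relative to vehicle.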
# [12] = biological target: T2, Sphingosine 1-phosphate receptor 1; assay: Ratio of compound IC50 to PPI-4667-P IC50 for human S1P1 receptor expressed in HEK293T cells; format: cell-based; conditions: HEK-293T
# T1 sequence (Q99500 whole entry): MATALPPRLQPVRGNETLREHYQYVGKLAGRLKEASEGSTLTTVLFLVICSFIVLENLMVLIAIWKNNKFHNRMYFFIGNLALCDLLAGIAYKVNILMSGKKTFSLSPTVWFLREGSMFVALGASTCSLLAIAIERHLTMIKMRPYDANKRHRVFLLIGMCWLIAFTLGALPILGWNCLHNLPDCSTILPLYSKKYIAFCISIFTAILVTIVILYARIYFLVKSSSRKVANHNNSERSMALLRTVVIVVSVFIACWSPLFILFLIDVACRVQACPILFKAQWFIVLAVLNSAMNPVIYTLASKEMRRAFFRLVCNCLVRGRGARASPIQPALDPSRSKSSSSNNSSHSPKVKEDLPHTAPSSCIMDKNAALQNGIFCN
# Sequence of Sphingosine 1-phosphate receptor 5 (Q9H228 whole entry): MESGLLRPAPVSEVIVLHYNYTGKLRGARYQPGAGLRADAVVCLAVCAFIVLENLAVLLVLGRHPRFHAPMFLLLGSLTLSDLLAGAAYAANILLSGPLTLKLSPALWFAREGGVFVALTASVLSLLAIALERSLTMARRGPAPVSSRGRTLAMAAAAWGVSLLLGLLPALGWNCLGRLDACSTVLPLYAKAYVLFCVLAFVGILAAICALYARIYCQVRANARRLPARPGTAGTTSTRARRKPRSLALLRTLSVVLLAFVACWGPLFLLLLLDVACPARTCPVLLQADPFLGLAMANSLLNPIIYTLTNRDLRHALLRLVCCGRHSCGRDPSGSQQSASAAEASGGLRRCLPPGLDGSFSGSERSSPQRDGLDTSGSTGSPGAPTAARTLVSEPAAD
# T2 sequence (P21453 whole entry): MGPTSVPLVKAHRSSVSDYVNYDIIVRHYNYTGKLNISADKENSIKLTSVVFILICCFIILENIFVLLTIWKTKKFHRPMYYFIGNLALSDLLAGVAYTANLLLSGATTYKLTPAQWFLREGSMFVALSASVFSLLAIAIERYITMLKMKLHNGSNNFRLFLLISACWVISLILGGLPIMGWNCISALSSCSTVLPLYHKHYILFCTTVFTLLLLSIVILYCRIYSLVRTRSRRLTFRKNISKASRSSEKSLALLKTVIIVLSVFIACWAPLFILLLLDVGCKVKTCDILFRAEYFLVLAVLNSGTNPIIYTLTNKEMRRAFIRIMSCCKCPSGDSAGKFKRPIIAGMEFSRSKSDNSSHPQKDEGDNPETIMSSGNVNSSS
SMILES,pIC50 [3],Ratio IC50 (Homo sapiens [4]),pIC50 [5],pEC50 [6],pEC50 [8],other results
C[C@](N)(CO)C(=O)Nc1ccc(C(=O)CCc2ccc(-c3ccccc3)cc2)cc1,–,–,–,–,–,Activity (Mus musculus [1]): 84%; Activity (Mus musculus [2]): 40%
CCCCCCCCCCCCC/C=C/[C@@H](O)[C@@H](N)COP(=O)(O)O,9.04,–,9.11,8.62,8.25,pIC50 [7]: 8.98
C[C@](N)(CO)C(=O)Nc1ccc(C(=O)NCc2ccc(-c3ccccc3)cc2)cc1,–,–,–,–,–,Activity (Mus musculus [1]): 32%
C[C@](N)(COP(=O)(O)O)C(=O)Nc1ccc(OCCc2ccc(-c3ccccc3)cc2)cc1C(F)(F)F,6.15,109,8.19,–,–,–
C[C@](N)(CO)C(=O)Nc1ccc(OCCc2ccc(-c3ccccc3)cc2)cc1,–,–,–,–,–,Activity (Mus musculus [2]): 14%
C[C@](N)(COP(=O)(O)O)C(=O)Nc1ccc(C(=O)CCc2ccc(-c3ccccc3)cc2)cc1,5.42,917,8.38,< 5.52,7.74,Ratio EC50 (Homo sapiens [9]): > 164; pIC50 [7]: 7.88; pIC50 [10]: 5.87
C[C@](N)(COP(=O)(O)O)c1nc(-c2ccc(OCCc3ccc(-c4ccccc4)cc3)c(C(F)(F)F)c2)c[nH]1,< 4.00,> 10000,8.03,< 5.52,7.65,Ratio EC50 (Homo sapiens [9]): > 134; Activity (Mus musculus [1]): 64%; pIC50 [7]: 8.19; Activity (Mus musculus [2]): 6.8%; pIC50 [10]: 6.74
C[C@](N)(COP(=O)(O)O)C(=O)Nc1ccc(OCCc2ccc(-c3ccccc3)cc2)c(C(F)(F)F)c1,5.35,18800,9.62,< 5.52,8.84,Ratio EC50 (Homo sapiens [9]): > 2080; pIC50 [7]: 8.47; pIC50 [10]: 7.06
C[C@](N)(COP(=O)(O)O)c1nc(-c2ccc(OCc3ccc(-c4ccccc4)cc3)c(C(F)(F)F)c2)c[nH]1,5.70,8700,9.64,< 5.52,8.79,Ratio EC50 (Homo sapiens [9]): > 1850; Activity (Mus musculus [1]): 85%; pIC50 [7]: 8.36; Activity (Mus musculus [2]): 70.1%; pIC50 [10]: 8.02
C[C@](N)(CO)c1nc(-c2ccc(OCc3ccc(-c4ccccc4)cc3)c(C(F)(F)F)c2)c[nH]1,–,–,–,–,–,Activity (Mus musculus [11]): Active
C[C@](N)(CO)C(=O)Nc1ccc(SCCc2ccc(-c3ccccc3)cc2)cc1,–,–,–,–,–,Activity (Mus musculus [1]): 21%
C[C@](N)(COP(=O)(O)O)c1nc(-c2ccc(OCc3ccc(-c4ccccc4)cc3)cc2)c[nH]1,–,19,–,7.26,8.66,Ratio EC50 (Homo sapiens [9]): 25
C[C@](N)(COP(=O)(O)O)C(=O)Nc1ccc(OCCc2ccc(-c3ccccc3)cc2)cc1,–,190,–,6.92,9.28,Ratio EC50 (Homo sapiens [9]): 231; pIC50 [7]: 7.99; pIC50 [10]: 7.36

# Continued, in another order:
pIC50 [3],Ratio IC50 (Homo sapiens [4]),pIC50 [5],pEC50 [6],pEC50 [8],SMILES,other results
6.55,356,9.10,–,–,C[C@](N)(COP(=O)(O)O)C(=O)Nc1ccc(OCCc2ccc(-c3ccccc3)cc2)c(Cl)c1,–
6.00,769,8.89,–,–,C[C@](N)(COP(=O)(O)O)C(=O)Nc1ccc(OCCc2ccc(-c3ccccc3)cc2)c(Br)c1,–
< 6.00,–,6.30,–,–,CNC(=O)c1cc(NC(=O)[C@@](C)(N)COP(=O)(O)O)ccc1OCCc1ccc(-c2ccccc2)cc1,–
5.49,542,8.22,–,–,Cc1cc(NC(=O)[C@@](C)(N)COP(=O)(O)O)ccc1OCCc1ccc(-c2ccccc2)cc1,–
< 5.00,–,< 5.00,–,–,C[C@](N)(COP(=O)(O)O)C(=O)Nc1ccc(OCCc2ccc(-c3ccccc3)cc2)c(C(=O)O)c1,–
< 5.00,> 476,7.68,–,–,COC(=O)c1cc(NC(=O)[C@@](C)(N)COP(=O)(O)O)ccc1OCCc1ccc(-c2ccccc2)cc1,–
5.70,588,8.47,–,–,C[C@](N)(COP(=O)(O)O)C(=O)Nc1ccc(OCCc2ccc(-c3ccccc3)cc2)c(C#N)c1,Ratio IC50 [12]: 3
< 6.00,–,6.82,–,–,C[C@](N)(COP(=O)(O)O)C(=O)Nc1ccc(OCCc2ccc(-c3ccccc3)cc2)c(C(N)=O)c1,–
